In ChEMBL document CHEMBL3102776, “Synthesis and biological evaluation of farnesylthiosalicylamides as potential anti-tumor agents” (Bioorg Med Chem, 2014):
In brackets after ≈: the same amount, converted by molar mass. Activity calls are given as the source filed them. The calls are words filed in the database; no cut-off is given here.

Columns and labels:
[1] = system: SMMC-7721; assay: Induction of apoptosis in human SMMC7721 cells assessed as increase in Bax level after 48 hrs by Western blotting analysis; format: functional, cell-based
Method in brief: (§1)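 SMMC-7721 cells treated with or without compound at several concentrations for 48 h. Lysates immunoblotted for Bax, Bcl-2 and caspase-3, with β-actin as loading control. Band levels relative to β-actin quantified by densitometric scanning. Means ± SEM from three separate experiments.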

[2] = system: MCF7; assay: Cytotoxicity against human MCF7 cells after 48 hrs by MTT assay; format: functional, cell-based; conditions: MCF7, 48 h
Method in brief: (§2)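 Cells seeded at 10⁴ per well in DMEM with 10% FBS and grown overnight. Compound at a range of concentrations for 48 h, in triplicate. MTT (5 mg mL⁻¹ stock) added for the last 4 h, formazan dissolved in DMSO, absorbance read at 570 nm. Percent inhibition used to derive IC50. Values are mean ± SEM of at least three independent experiments.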

[3] = Cytotoxicity against human H460 cells after 48 hrs by MTT assay; format: functional, cell-based; conditions: NCI-H460, 48 h; method in brief: as §2
[4] = system: SMMC-7721; assay: Induction of apoptosis in human SMMC7721 cells assessed as late apoptotic cells at 3 uM after 48 hrs by annexin V-FITC/propidium iodide staining-based flow cytometry (reference value: 1.55%); format: functional
[5] = system: SMMC-7721; assay: Induction of apoptosis in human SMMC7721 cells assessed as reduction in Bcl2 level after 48 hrs by Western blotting analysis; format: functional, cell-based
[6] = system: SMMC-7721; assay: Induction of apoptosis in human SMMC7721 cells assessed as viable cells at 12 uM after 48 hrs by annexin V-FITC/propidium iodide staining-based flow cytometry (reference value: 93.81%); format: functional; conditions: SMMC-7721, 48 h, read-out: Activity
[7] = system: SMMC-7721; assay: Inhibition of Ras in human SMMC7721 cells assessed as reduction in phosphorylated ERK2 level at 12 uM after 8 hrs by immunoblotting analysis; format: cell-based
Method in brief: (§3)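 SMMC-7721 cells at 1.5 × 10⁵/mL treated with 3.0, 6.0 or 12 µmol/L compound or vehicle for 8 h. Cells lysed, 50 µg protein per lane run on 12% SDS–PAGE gels. Blots probed for total and phospho-ERK1/2 (Thr202/Tyr204), total and phospho-Akt (Ser473), and β-actin. Densitometry relative to β-actin. Means ± SEM of three experiments.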

[8] = system: SMMC-7721; assay: Induction of apoptosis in human SMMC7721 cells assessed as early apoptotic cells at 6 uM after 48 hrs by annexin V-FITC/propidium iodide staining-based flow cytometry (reference value: 3.87%); format: functional
[9] = system: SMMC-7721; assay: Induction of apoptosis in human SMMC7721 cells assessed as necrotic cells at 3 uM after 48 hrs by annexin V-FITC/propidium iodide staining-based flow cytometry (reference value: 0.77%); format: functional
[10] = system: SMMC-7721; assay: Induction of apoptosis in human SMMC7721 cells after 48 hrs by annexin V-FITC/propidium iodide staining-based flow cytometry; format: functional, cell-based
[11] = system: SMMC-7721; assay: Induction of apoptosis in human SMMC7721 cells assessed as viable cells at 3 uM after 48 hrs by annexin V-FITC/propidium iodide staining-based flow cytometry (reference value: 93.81%); format: functional; conditions: SMMC-7721, 48 h, read-out: Activity
[12] = system: SMMC-7721; assay: Cytotoxicity against human SMMC7721 cells after 48 hrs by MTT assay; format: functional, cell-based; conditions: SMMC-7721, 48 h; method in brief: as §2
[13] = system: SMMC-7721; assay: Inhibition of Ras in human SMMC7721 cells assessed as reduction in phosphorylated Akt level after 8 hrs by immunoblotting analysis; format: cell-based; method in brief: as §3
[14] = system: SMMC-7721; assay: Induction of apoptosis in human SMMC7721 cells assessed as increase in caspase-3 level after 48 hrs by Western blotting analysis; format: functional, cell-based; method in brief: as §1
[15] = system: SMMC-7721; assay: Induction of apoptosis in human SMMC7721 cells assessed as early apoptotic cells at 12 uM after 48 hrs by annexin V-FITC/propidium iodide staining-based flow cytometry (reference value: 3.87%); format: functional
[16] = system: SMMC-7721; assay: Induction of apoptosis in human SMMC7721 cells assessed as necrotic cells at 12 uM after 48 hrs by annexin V-FITC/propidium iodide staining-based flow cytometry (reference value: 0.77%); format: functional
[17] = Aqueous solubility of the compound in 10% PEG400 aqueous solution after 24 hrs by HPLC analysis; format: physicochemical
Method in brief: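 Roughly 20.0 mg of solid in 5 mL of 10% PEG400 in water. Sonicated 10 min, then stirred 24 h at 25 °C in a water bath. Centrifuged 10 min at 10,000 rpm and the supernatant passed through a microporous membrane. Concentration measured by HPLC against a standard curve.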

[18] = system: SMMC-7721; assay: Induction of apoptosis in human SMMC7721 cells assessed as late apoptotic cells at 6 uM after 48 hrs by annexin V-FITC/propidium iodide staining-based flow cytometry (reference value: 1.55%); format: functional
[19] = Cytotoxicity against human PANC1 cells after 48 hrs by MTT assay; format: functional, cell-based; conditions: PANC-1, 48 h; method in brief: as §2
[20] = system: SK-OV-3; assay: Cytotoxicity against human SKOV3 cells after 48 hrs by MTT assay; format: functional, cell-based; conditions: SK-OV-3, 48 h; method in brief: as §2
[21] = system: SMMC-7721; assay: Induction of apoptosis in human SMMC7721 cells assessed as early apoptotic cells at 3 uM after 48 hrs by annexin V-FITC/propidium iodide staining-based flow cytometry (reference value: 3.87%); format: functional
[22] = system: SMMC-7721; assay: Induction of apoptosis in human SMMC7721 cells assessed as late apoptotic cells at 12 uM after 48 hrs by annexin V-FITC/propidium iodide staining-based flow cytometry (reference value: 1.55%); format: functional
[23] = system: SMMC-7721; assay: Inhibition of Ras in human SMMC7721 cells assessed as reduction in phosphorylated ERK1 level after 8 hrs by immunoblotting analysis; format: cell-based; method in brief: as §3
[24] = system: SMMC-7721; assay: Inhibition of Ras in human SMMC7721 cells assessed as reduction in phosphorylated ERK1 level at 12 uM after 8 hrs by immunoblotting analysis; format: cell-based; method in brief: as §3
[25] = Cytotoxicity against human SGC7901 cells after 48 hrs by MTT assay; format: functional, cell-based; conditions: SGC-7901, 48 h; method in brief: as §2
[26] = system: SMMC-7721; assay: Induction of apoptosis in human SMMC7721 cells assessed as viable cells at 6 uM after 48 hrs by annexin V-FITC/propidium iodide staining-based flow cytometry (reference value: 93.81%); format: functional; conditions: SMMC-7721, 48 h, read-out: Activity
[27] = system: SMMC-7721; assay: Inhibition of Ras in human SMMC7721 cells assessed as reduction in phosphorylated ERK2 level after 8 hrs by immunoblotting analysis; format: cell-based; method in brief: as §3
[28] = system: EJ; assay: Cytotoxicity against human EJ cells after 48 hrs by MTT assay; format: functional, cell-based; method in brief: as §2
[29] = system: SMMC-7721; assay: Induction of apoptosis in human SMMC7721 cells assessed as necrotic cells at 6 uM after 48 hrs by annexin V-FITC/propidium iodide staining-based flow cytometry (reference value: 0.77%); format: functional
[30] = Lipophilicity, log P of the compound in 10% PEG400 aqueous solution; format: physicochemical
[31] = system: SMMC-7721; assay: Inhibition of Ras in human SMMC7721 cells assessed as reduction in phosphorylated Akt level at 12 uM after 8 hrs by immunoblotting analysis; format: cell-based; method in brief: as §3

SMILES: CC(C)=CCC/C(C)=C/CC/C(C)=C/CSc1ccccc1C(=O)NCCOCCN
- Activity [1]: Dose-dependent effect
- IC50 [2]: 7.29 µM
- IC50 [3]: 6.89 µM
- Activity [4]: 4.85%
- Activity [5]: Dose-dependent effect
- viability at 12 µM [6]: 15.3%
- Activity [7]: Active
- Activity [8]: 29.84%
- Activity [9]: 0.24%
- Activity [10]: Dose-dependent effect
- viability at 3 µM [11]: 84%
- IC50 [12]: 5.71 µM
- Activity [13]: Dose-dependent effect
- Activity [14]: Dose-dependent effect
- Activity [15]: 59.67%
- Activity [16]: 0.21%
- solubility at 24 h [17]: 23.8 mg/mL (≈ 53.4 mM)
- Activity [18]: 18.68%
- IC50 [19]: 3.78 µM
- IC50 [20]: 6.83 µM
- Activity [21]: 10.9%
- Activity [22]: 24.84%
- Activity [23]: Dose-dependent effect
- Activity [24]: Active
- IC50 [25]: 7.63 µM
- viability at 6 µM [26]: 49.4%
- Activity [27]: Dose-dependent effect
- IC50 [28]: 6.13 µM
- Activity [29]: 2.07%
- logP [30]: 4.85
- Activity [31]: Active

SMILES: CC(C)=CCC/C(C)=C/CC/C(C)=C/CSc1ccccc1C(=O)NCCCN
- IC50 [2]: 13.7 µM
- IC50 [3]: 20.4 µM
- IC50 [12]: 10.6 µM
- IC50 [19]: 11.8 µM
- IC50 [20]: 12.3 µM
- IC50 [25]: 12.8 µM
- IC50 [28]: 17.2 µM

SMILES: CC(C)=CCC/C(C)=C/CC/C(C)=C/CSc1ccccc1C(=O)NCCCCNC(=O)c1ccccc1SC/C=C(\C)CC/C=C(\C)CCC=C(C)C
- IC50 [2]: 45.8 µM
- IC50 [3]: > 50 µM
- IC50 [12]: > 50 µM
- IC50 [19]: > 50 µM
- IC50 [20]: > 50 µM
- IC50 [25]: > 50 µM
- IC50 [28]: > 50 µM

SMILES: CC(C)=CCC/C(C)=C/CC/C(C)=C/CSc1ccccc1C(=O)NCCCCN
- IC50 [2]: 11.2 µM
- IC50 [3]: 12.5 µM
- IC50 [12]: 15 µM
- IC50 [19]: 10.5 µM
- IC50 [20]: 7.8 µM
- IC50 [25]: 11.2 µM
- IC50 [28]: 13.1 µM

SMILES: CC(C)=CCC/C(C)=C/CC/C(C)=C/CSc1ccccc1C(=O)N1CCNCC1
- IC50 [2]: 34.1 µM
- IC50 [3]: 26.3 µM
- IC50 [12]: 32.4 µM
- IC50 [19]: 22.5 µM
- IC50 [20]: > 50 µM
- IC50 [25]: 25.7 µM
- IC50 [28]: 27.5 µM

SMILES: CC(C)=CCC/C(C)=C/CC/C(C)=C/CSc1ccccc1C(=O)NCCCCCCN
- IC50 [2]: 8.01 µM
- IC50 [3]: 7.52 µM
- IC50 [12]: 7.93 µM
- IC50 [19]: 8.69 µM
- IC50 [20]: 7.66 µM
- IC50 [25]: 7.87 µM
- IC50 [28]: 10.1 µM

SMILES: CC(C)=CCC/C(C)=C/CC/C(C)=C/CSc1ccccc1C(=O)NCCCCCN
- IC50 [2]: 7.83 µM
- IC50 [3]: 8.84 µM
- IC50 [12]: 9.21 µM
- solubility at 24 h [17]: 18 mg/mL (≈ 40.6 mM)
- IC50 [19]: 7.56 µM
- IC50 [20]: 7.13 µM
- IC50 [25]: 7.35 µM
- IC50 [28]: 9.85 µM
- logP [30]: 5.98

SMILES: CC(C)=CCC/C(C)=C/CC/C(C)=C/CSc1ccccc1C(=O)NCCN
- IC50 [2]: 28.7 µM
- IC50 [3]: 36 µM
- IC50 [12]: 25.2 µM
- IC50 [19]: > 50 µM
- IC50 [20]: 31.6 µM
- IC50 [25]: 33.8 µM
- IC50 [28]: > 50 µM
